High-throughput results: PubChem BioAssay, Johns Hopkins Ion Channel Center
MrgX1 PAM: positive allosteric modulators of MrgX1, primary screen, HEK293 cells, Fluo-4 calcium flux | Mas-related G-protein coupled receptor member X1 (Homo sapiens), Q96LB2 | FDSS; hits give high values | B-score at 10 µM | actives 0.63% (n = 310,000) | AID 588675, 2011;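 active = plate-corrected calcium response at least 3 library SD above typical, normal starting fluorescence, not activating the receptor alone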;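 note: compound read alongside a low EC10 to EC30 dose of BAM8-22 agonist; peak minus trough fluorescence over baseline measured at the second addition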
MrgX1 ag: agonists of human MrgX1 receptor, primary screen, HEK293 cells, Fluo-4 calcium flux | Mas-related G-protein coupled receptor member X1 (Homo sapiens), Q96LB2 | Fluo-4 calcium fluorescence, agonist mode; hits give high values | B-score at 10 µM | actives 0.44% (n = 310,000) | AID 588627, 2011;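 active = calcium response B-score plate-corrected fluorescence ratio at least 3 library SD, with starting fluorescence B-score inside 5 SD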
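Assay system: stable human MrgX1 HEK293 cell line. Quantity: 15,000 cells per well. Schedule: cells plated overnight, dye loaded 0.5 h 37 °C, 0.5 h room temperature. Detection: Fluo-4 NW calcium-flux fluorescence, kinetic read. Read-out basis: peak-minus-minimum fluorescence over baseline, converted to B scores. Control set: positive and negative control wells on each plate.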
RGS4 pot: RGS4 potentiators or activators, primary screen, cell-based, HEK293 M3R inducible RGS4, calcium flux. carbachol calcium flux Fluo4; hits give low values. B-score at 10 µM. actives 0.92% (n = 310,000). AID 463111, 2010;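 active = B-score of the integrated calcium signal more than 4 SD below the library mean, with starting fluorescence not abnormally high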;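 note: negative B-score means reduced calcium response which marks RGS4 activation or potentiation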
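System – HEK293 FlpIn-TREx cells, stable M3R, doxycycline-inducible RGS4 · Reagent – ECmax carbachol challenge · Times – compound preincubation 20 min at room temperature before agonist · Technique – Fluo4 fluorescence kinetic imaging of calcium · Measure – B score of integrated Fluo4 ratio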
MrgX1 antag: antagonists of human MrgX1 receptor, primary screen, HEK293 cells, Fluo-4 calcium flux. Mas-related G-protein coupled receptor member X1 (Homo sapiens), Q96LB2. B-score at 10 µM. BAM8-22 antagonism; hits give low values. actives 1.3% (n = 310,000);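 active = calcium-response B-score plate-corrected more than 3 library SD below zero, starting fluorescence within 5 deviations, no agonist response on first addition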;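 note: peak minus trough fluorescence over baseline after final BAM8-22 challenge near maximal dose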
RGS4 block: RGS4 inhibitors, primary screen, cell-based, HEK293 M3R inducible RGS4, calcium flux. Regulator of G-protein signaling 4 (Homo sapiens), P49798. Fluo-4 calcium flux; hits give high values; triggered by carbachol at its EC20. B-score at 10 µM. actives 0.45% (n = 310,000). AID 463165, 2010;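 active = B-score, a plate-corrected calcium signal, over three deviations above library mean, with baseline fluorescence within five deviations of library mean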;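 note: RGS4 expression induced by doxycycline in cells with stable M3 receptor; B-score is computed from the integrated fluorescence ratio over baseline after carbachol; higher B-score means a larger calcium signal and so more RGS4 inhibition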
Target sequence (P49798 whole entry, looked up): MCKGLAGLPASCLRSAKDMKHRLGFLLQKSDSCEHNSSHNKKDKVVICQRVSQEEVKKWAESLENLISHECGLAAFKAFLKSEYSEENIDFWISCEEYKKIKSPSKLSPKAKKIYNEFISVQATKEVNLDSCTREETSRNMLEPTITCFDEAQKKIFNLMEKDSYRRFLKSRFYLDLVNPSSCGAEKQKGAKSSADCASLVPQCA
RGS4 inh valid: enhanced carbachol calcium response, M3R/RGS4 cells, RGS4 inhibitor project, cell-based, validation screen, HEK293 M3R/RGS4, calcium flux; shares compounds with RGS4 block; carbachol calcium Fluo-4 fluorescence; carbachol added at its EC20; 0 = buffer wells, 100 = carbachol control; calcium response, % at 10 µM; actives 65% (n = 1,700); AID 492999, 2010;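 active = duplicate-averaged calcium response above the buffer-only control mean plus 5 SD of those controls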;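 note: integrated fluorescence ratio F max minus min over baseline F0; higher response in RGS4-induced cells means RGS4 inhibition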
M3R Ca ctr: carbachol calcium response in non-induced M3R cells, confirmation, counter-screen for RGS4 inhibitor project, cell-based, HEK293 M3R; shares compounds with RGS4 block; activity (percent), % at 10 µM; actives 20% (n = 1,900); carbachol calcium Fluo-4; submaximal (EC20) carbachol stimulus; buffer wells 0%, carbachol control wells 100%; call rule not given here;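 note: RGS4 induction absent so cells express M3R without RGS4; higher means more calcium signal and flags a non-specific hit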
RGS4 inh ctr2: second counter-screen for RGS4 inhibitors: non-induced cells without carbachol. shares compounds with RGS4 block. HEK293 M3R/RGS4 non-induced, Fluo-4 calcium, no carbachol; normalised: buffer wells 0%, carbachol wells 100%. calcium response (agonist-mode artifact), % at 10 µM. actives 22% (n = 1,900);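 active = duplicate-averaged calcium rise in uninduced cells above buffer wells' mean plus 5 SD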
Numbers without * were called inactive; i = inactive; · = no result shown. Rows were chosen to be rich in hits. Some 3.5% of all compounds tested hit in one or more screens of this group.

SMILES	MrgX1 PAM	MrgX1 ag	RGS4 pot	MrgX1 antag	RGS4 block	RGS4 inh valid	M3R Ca ctr	RGS4 inh ctr2
C=CCSc1nc2c(c(-c3ccsc3)c1C#N)CN(C)CC2	i	i	i	i	i	·	·	·
CN1C(=O)/C(=C/c2ccc(Cl)s2)C(=O)NC1=S	i	i	i	i	9.92*	5.5%*	i	i
Cc1nn(Cc2ccccc2)c(C)c1C=C1C(=O)NC(=S)NC1=O	i	i	i	i	13.8*	70.5%*	i	8.0%*
O=C1NC(=O)N(Cc2ccc(F)cc2)C(=O)/C1=C/c1cccs1	i	i	i	i	30.2*	15.0%*	i	i
CCCC(C)n1[nH]c(=O)c2c1NC(=O)CSC2c1ccccc1 (stereo not given)	i	i	i	i	i	·	·	·
Cc1ccc(/C=C2\C(=O)NC(=O)N(CCc3ccc(F)cc3)C2=O)o1	i	i	i	i	i	·	i	8.5%*
COc1ccc(Cl)cc1C(=O)C1CCCN(Cc2cnc(C)s2)C1 (stereo not given)	i	i	i	i	i	·	·	·
Clc1cccc(C2NCc3ccccc3-n3cccc32)c1 (stereo not given)	i	i	i	i	i	·	·	·
c1ccc(CNCCc2ccc3c(c2)OCO3)nc1	i	i	i	i	i	·	·	·
CN1CCC2(O)OCCCC2C1 (stereo not given)	i	i	i	i	i	·	·	·
O=C1NC(=O)N(Cc2ccc(F)cc2)C(=O)/C1=C\c1ccc([N+](=O)[O-])s1	i	i	i	i	6.28*	20.5%*	i	i
Cc1nn(Cc2ccccc2)c(C)c1C=C1C(=O)NC(=O)NC1=O	i	i	i	i	i	i	i	i
O=C1NC(=O)N(CCc2ccc(F)cc2)C(=O)/C1=C/c1cccs1	i	i	i	i	i	·	i	i
CN1CCN(c2cccc3c2C(=O)c2ccccc2C3=O)CC1	·	·	i	·	i	·	·	·
C=CCN1C(=O)/C(=C/c2ccc3c(c2)CCCN3CCC)C(=O)NC1=S	i	i	i	i	i	·	·	·
Cc1ccsc1C(=O)C1CCCN(Cc2ccc(-n3cccn3)cc2)C1 (stereo not given)	i	i	i	i	i	·	·	·
COc1ccc(CN2C(=O)NC(=O)/C(=C/c3ccc([N+](=O)[O-])s3)C2=O)cc1	i	i	i	i	8.89*	29.0%*	i	i
C/C(=C\c1ccc(N(C)C)cc1)[N+](=O)[O-]	i	i	i	i	7.61*	23.5%*	62.5%*	14.5%*
O=C1NC(=O)N(Cc2ccco2)C(=O)/C1=C/C=C/c1ccco1	i	36.4*	i	i	5.41*	i	i	i
COc1cc2c(cc1/C=C/[N+](=O)[O-])OCO2	·	·	i	·	11.6*	36.5%*	43.0%*	73.5%*
COc1ccc(N2C(=O)/C(=C/c3ccc(C)o3)C(=O)NC2=S)cc1	·	·	i	·	i	·	33.0%*	12.0%*
